Measurements taken from ChEMBL document CHEMBL5247575 (J Med Chem, 2018).

system: Escherichia coli; assay: Synergistic antibacterial activity against Escherichia coli DH10B transfected with pBC SK (-) KPC-3 assessed as meropenem MIC at 4 ug/ml by broth microdilution method; assay type: functional; settings: dose 4 µg/ml

Structure (SMILES)	MIC [µg/mL]
N#C[C@@H]1CC[C@@H]2CN1C(=O)N2OS(=O)(=O)[O-].[Na+]	≤ 0.12

system: Acinetobacter baumannii; assay: Synergistic antibacterial activity against Acinetobacter baumannii PR381 producing OXA-24/40 assessed as meropenem MIC at 4 ug/ml by broth microdilution method; assay type: functional; settings: dose 4 µg/ml

Structure (SMILES)	MIC [µg/mL]
N#C[C@@H]1CC[C@@H]2CN1C(=O)N2OS(=O)(=O)[O-].[Na+]	> 16

system: Klebsiella pneumoniae; assay: Synergistic antibacterial activity against Klebsiella pneumoniae 901/1860 producing KPC-3 assessed as meropenem MIC at 8 ug/ml by broth microdilution method; assay type: functional; settings: dose 8 µg/ml

Structure (SMILES)	MIC [µg/mL]
N#C[C@@H]1CC[C@@H]2CN1C(=O)N2OS(=O)(=O)[O-].[Na+]	≤ 0.12

system: Klebsiella pneumoniae; assay: Synergistic antibacterial activity against Klebsiella pneumoniae jefferson 1773 producing OXA-181 assessed as meropenem MIC at 4 ug/ml by broth microdilution method; assay type: functional; settings: dose 4 µg/ml

Structure (SMILES)	MIC [µg/mL]
N#C[C@@H]1CC[C@@H]2CN1C(=O)N2OS(=O)(=O)[O-].[Na+]	0.25

system: Escherichia coli; assay: Antibacterial activity against Escherichia coli DH10B transfected with pBC SK (-) PDC-3 by broth microdilution method; assay type: functional; settings: not given

Structure (SMILES)	MIC [µg/mL]
N#C[C@@H]1CC[C@@H]2CN1C(=O)N2OS(=O)(=O)[O-].[Na+]	> 16

system: Escherichia coli; assay: Synergistic antibacterial activity against Escherichia coli DH10B transfected with pBR322-catI-KPC-2 assessed as cefepime MIC at 4 ug/ml by broth microdilution method; assay type: functional; settings: dose 4 µg/ml
Method in brief: (§1)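 Broth microdilution per CLSI guidelines, using custom frozen panels. […] Each partner drug was also tested alone. MICs were run in triplicate and the modal value is reported.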

Structure (SMILES)	MIC [µg/mL]
N#C[C@@H]1CC[C@@H]2CN1C(=O)N2OS(=O)(=O)[O-].[Na+]	≤ 0.12

system: Acinetobacter baumannii; assay: Synergistic antibacterial activity against ADC deleted Acinetobacter baumannii assessed as cefepime MIC at 8 ug/ml by broth microdilution method; assay type: functional; settings: dose 8 µg/ml

Structure (SMILES)	MIC [µg/mL]
N#C[C@@H]1CC[C@@H]2CN1C(=O)N2OS(=O)(=O)[O-].[Na+]	0.5

system: Klebsiella pneumoniae; assay: Synergistic antibacterial activity against Klebsiella pneumoniae 1315/2198 producing KPC-3 assessed as meropenem MIC at 4 ug/ml by broth microdilution method; assay type: functional; settings: dose 4 µg/ml; method in brief: as §1

Structure (SMILES)	MIC [µg/mL]
N#C[C@@H]1CC[C@@H]2CN1C(=O)N2OS(=O)(=O)[O-].[Na+]	≤ 0.12

system: Bacteria; assay: Inhibition of bacteria ADC-7 assessed as second order rate constant K2/K using nitrocefin as substrate; settings: not given

Structure (SMILES)	K
N#C[C@@H]1CC[C@@H]2CN1C(=O)N2OS(=O)(=O)[O-].[Na+]	1.9 10^4/M/s

system: Klebsiella pneumoniae; assay: Synergistic antibacterial activity against Klebsiella pneumoniae CAV 1636 producing OXA-181 assessed as meropenem MIC at 8 ug/ml by broth microdilution method; assay type: functional; settings: dose 8 µg/ml

Structure (SMILES)	MIC [µg/mL]
N#C[C@@H]1CC[C@@H]2CN1C(=O)N2OS(=O)(=O)[O-].[Na+]	≤ 0.12

system: Escherichia coli; assay: Antibacterial activity against Escherichia coli DH10B transfected with pBC SK (-) OXA-48 by broth microdilution method; assay type: functional; settings: not given

Structure (SMILES)	MIC [µg/mL]
N#C[C@@H]1CC[C@@H]2CN1C(=O)N2OS(=O)(=O)[O-].[Na+]	> 16

system: Acinetobacter baumannii; assay: Synergistic antibacterial activity against Acinetobacter baumannii PR363 producing OXA-23 assessed as cefepime MIC at 4 ug/ml by broth microdilution method; assay type: functional; settings: dose 4 µg/ml

Structure (SMILES)	MIC [µg/mL]
N#C[C@@H]1CC[C@@H]2CN1C(=O)N2OS(=O)(=O)[O-].[Na+]	8

system: Klebsiella pneumoniae; assay: Synergistic antibacterial activity against Klebsiella pneumoniae 660/1568 producing KPC-3 assessed as meropenem MIC at 4 ug/ml by broth microdilution method; assay type: functional; settings: dose 4 µg/ml; method in brief: as §1

Structure (SMILES)	MIC [µg/mL]
N#C[C@@H]1CC[C@@H]2CN1C(=O)N2OS(=O)(=O)[O-].[Na+]	≤ 0.12

system: Klebsiella pneumoniae; assay: Synergistic antibacterial activity against Klebsiella pneumoniae CAV 1543 producing OXA-48 assessed as cefepime MIC at 8 ug/ml by broth microdilution method; assay type: functional; settings: dose 8 µg/ml

Structure (SMILES)	MIC [µg/mL]
N#C[C@@H]1CC[C@@H]2CN1C(=O)N2OS(=O)(=O)[O-].[Na+]	0.25

system: Acinetobacter baumannii; assay: Synergistic antibacterial activity against Acinetobacter baumannii PR420 producing OXA-23/24/40 assessed as cefepime MIC at 8 ug/ml by broth microdilution method; assay type: functional; settings: dose 8 µg/ml

Structure (SMILES)	MIC [µg/mL]
N#C[C@@H]1CC[C@@H]2CN1C(=O)N2OS(=O)(=O)[O-].[Na+]	> 16

system: Acinetobacter baumannii; assay: Synergistic antibacterial activity against ADC deleted Acinetobacter baumannii assessed as meropenem MIC at 4 ug/ml by broth microdilution method; assay type: functional; settings: dose 4 µg/ml

Structure (SMILES)	MIC [µg/mL]
N#C[C@@H]1CC[C@@H]2CN1C(=O)N2OS(=O)(=O)[O-].[Na+]	≤ 0.12

system: Klebsiella pneumoniae; assay: Synergistic antibacterial activity against Klebsiella pneumoniae 977/1916 producing KPC-3 assessed as cefepime MIC at 4 ug/ml by broth microdilution method; assay type: functional; settings: dose 4 µg/ml

Structure (SMILES)	MIC [µg/mL]
N#C[C@@H]1CC[C@@H]2CN1C(=O)N2OS(=O)(=O)[O-].[Na+]	≤ 0.12

system: Acinetobacter baumannii; assay: Synergistic antibacterial activity against Acinetobacter baumannii PR440 producing OXA-23/24/40 assessed as meropenem MIC at 8 ug/ml by broth microdilution method; assay type: functional; settings: dose 8 µg/ml

Structure (SMILES)	MIC [µg/mL]
N#C[C@@H]1CC[C@@H]2CN1C(=O)N2OS(=O)(=O)[O-].[Na+]	2

system: Acinetobacter baumannii; assay: Synergistic antibacterial activity against ADC deleted Acinetobacter baumannii transfected with pWH1266 OXA-23 assessed as meropenem MIC at 8 ug/ml by broth microdilution method; assay type: functional; settings: dose 8 µg/ml
Method in brief: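 Broth microdilution per CLSI guidelines in frozen panels. Test compound held at fixed 8 mg/L while the partner β-lactam concentration was increased. Run in triplicate; modal MIC reported.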

Structure (SMILES)	MIC [µg/mL]
N#C[C@@H]1CC[C@@H]2CN1C(=O)N2OS(=O)(=O)[O-].[Na+]	4

system: Klebsiella pneumoniae; assay: Synergistic antibacterial activity against Klebsiella pneumoniae 761/1723 producing KPC-3 assessed as cefepime MIC at 4 ug/ml by broth microdilution method; assay type: functional; settings: dose 4 µg/ml; method in brief: as §1

Structure (SMILES)	MIC [µg/mL]
N#C[C@@H]1CC[C@@H]2CN1C(=O)N2OS(=O)(=O)[O-].[Na+]	≤ 0.12

system: Klebsiella pneumoniae; assay: Synergistic antibacterial activity against Klebsiella pneumoniae CAV 1543 producing OXA-48 assessed as meropenem MIC at 8 ug/ml by broth microdilution method; assay type: functional; settings: dose 8 µg/ml

Structure (SMILES)	MIC [µg/mL]
N#C[C@@H]1CC[C@@H]2CN1C(=O)N2OS(=O)(=O)[O-].[Na+]	≤ 0.12

system: Klebsiella pneumoniae; assay: Synergistic antibacterial activity against Klebsiella pneumoniae 977/1916 producing KPC-3 assessed as meropenem MIC at 4 ug/ml by broth microdilution method; assay type: functional; settings: dose 4 µg/ml

Structure (SMILES)	MIC [µg/mL]
N#C[C@@H]1CC[C@@H]2CN1C(=O)N2OS(=O)(=O)[O-].[Na+]	≤ 0.12

system: Klebsiella pneumoniae; assay: Synergistic antibacterial activity against Klebsiella pneumoniae 776/1742 producing KPC-2 assessed as cefepime MIC at 8 ug/ml by broth microdilution method; assay type: functional; settings: dose 8 µg/ml

Structure (SMILES)	MIC [µg/mL]
N#C[C@@H]1CC[C@@H]2CN1C(=O)N2OS(=O)(=O)[O-].[Na+]	1

system: Escherichia coli; assay: Synergistic antibacterial activity against Escherichia coli DH10B assessed as cefepime MIC at 8 ug/ml by broth microdilution method; assay type: functional; settings: dose 8 µg/ml

Structure (SMILES)	MIC [µg/mL]
N#C[C@@H]1CC[C@@H]2CN1C(=O)N2OS(=O)(=O)[O-].[Na+]	≤ 0.12

system: Klebsiella pneumoniae; assay: Synergistic antibacterial activity against Klebsiella pneumoniae 1354/2241 producing KPC-3 assessed as meropenem MIC at 8 ug/ml by broth microdilution method; assay type: functional; settings: dose 8 µg/ml; method in brief: as §1

Structure (SMILES)	MIC [µg/mL]
N#C[C@@H]1CC[C@@H]2CN1C(=O)N2OS(=O)(=O)[O-].[Na+]	≤ 0.12

system: Escherichia coli; assay: Synergistic antibacterial activity against Escherichia coli DH10B transfected with pBC SK (-) KPC-2 assessed as cefepime MIC at 4 ug/ml by broth microdilution method; assay type: functional; settings: dose 4 µg/ml

Structure (SMILES)	MIC [µg/mL]
N#C[C@@H]1CC[C@@H]2CN1C(=O)N2OS(=O)(=O)[O-].[Na+]	≤ 0.12

system: Escherichia coli; assay: Synergistic antibacterial activity against Escherichia coli DH10B transfected with pBC SK (-) OXA-48 assessed as cefepime MIC at 4 ug/ml by broth microdilution method; assay type: functional; settings: dose 4 µg/ml; method in brief: as §1

Structure (SMILES)	MIC [µg/mL]
N#C[C@@H]1CC[C@@H]2CN1C(=O)N2OS(=O)(=O)[O-].[Na+]	≤ 0.12

system: Acinetobacter baumannii; assay: Synergistic antibacterial activity against Acinetobacter baumannii PR448 producing OXA-23 assessed as meropenem MIC at 8 ug/ml by broth microdilution method; assay type: functional; settings: dose 8 µg/ml

Structure (SMILES)	MIC [µg/mL]
N#C[C@@H]1CC[C@@H]2CN1C(=O)N2OS(=O)(=O)[O-].[Na+]	1

system: Acinetobacter baumannii; assay: Synergistic antibacterial activity against Acinetobacter baumannii PR323 producing OXA-24/40 assessed as cefepime MIC at 8 ug/ml by broth microdilution method; assay type: functional; settings: dose 8 µg/ml

Structure (SMILES)	MIC [µg/mL]
N#C[C@@H]1CC[C@@H]2CN1C(=O)N2OS(=O)(=O)[O-].[Na+]	> 16

system: Acinetobacter baumannii; assay: Synergistic antibacterial activity against ADC deleted Acinetobacter baumannii transfected with pWH1266 OXA-23 assessed as cefepime MIC at 8 ug/ml by broth microdilution method; assay type: functional; settings: dose 8 µg/ml

Structure (SMILES)	MIC [µg/mL]
N#C[C@@H]1CC[C@@H]2CN1C(=O)N2OS(=O)(=O)[O-].[Na+]	2

system: Klebsiella pneumoniae; assay: Synergistic antibacterial activity against Klebsiella pneumoniae 935/1884 producing KPC-3 assessed as meropenem MIC at 8 ug/ml by broth microdilution method; assay type: functional; settings: dose 8 µg/ml

Structure (SMILES)	MIC [µg/mL]
N#C[C@@H]1CC[C@@H]2CN1C(=O)N2OS(=O)(=O)[O-].[Na+]	≤ 0.12

system: Pseudomonas aeruginosa; assay: Antibacterial activity against Pseudomonas aeruginosa CL232 by broth microdilution method; assay type: functional; settings: not given

Structure (SMILES)	MIC [µg/mL]
N#C[C@@H]1CC[C@@H]2CN1C(=O)N2OS(=O)(=O)[O-].[Na+]	> 16

system: Acinetobacter baumannii; assay: Synergistic antibacterial activity against Acinetobacter baumannii PR420 producing OXA-23/24/40 assessed as cefepime MIC at 4 ug/ml by broth microdilution method; assay type: functional; settings: dose 4 µg/ml

Structure (SMILES)	MIC [µg/mL]
N#C[C@@H]1CC[C@@H]2CN1C(=O)N2OS(=O)(=O)[O-].[Na+]	> 16

system: Escherichia coli; assay: Synergistic antibacterial activity against Escherichia coli DH10B transfected with pBC SK (-) OXA-48 assessed as meropenem MIC at 4 ug/ml by broth microdilution method; assay type: functional; settings: dose 4 µg/ml; method in brief: as §1

Structure (SMILES)	MIC [µg/mL]
N#C[C@@H]1CC[C@@H]2CN1C(=O)N2OS(=O)(=O)[O-].[Na+]	≤ 0.12

system: Acinetobacter baumannii; assay: Synergistic antibacterial activity against Acinetobacter baumannii PR323 producing OXA-24/40 assessed as meropenem MIC at 4 ug/ml by broth microdilution method; assay type: functional; settings: dose 4 µg/ml

Structure (SMILES)	MIC [µg/mL]
N#C[C@@H]1CC[C@@H]2CN1C(=O)N2OS(=O)(=O)[O-].[Na+]	16

system: Acinetobacter baumannii; assay: Synergistic antibacterial activity against Acinetobacter baumannii PR359 producing OXA-23 assessed as cefepime MIC at 8 ug/ml by broth microdilution method; assay type: functional; settings: dose 8 µg/ml

Structure (SMILES)	MIC [µg/mL]
N#C[C@@H]1CC[C@@H]2CN1C(=O)N2OS(=O)(=O)[O-].[Na+]	8

system: Klebsiella pneumoniae; assay: Synergistic antibacterial activity against Klebsiella pneumoniae 1084/1957 producing KPC-3 assessed as cefepime MIC at 4 ug/ml by broth microdilution method; assay type: functional; settings: dose 4 µg/ml; method in brief: as §1

Structure (SMILES)	MIC [µg/mL]
N#C[C@@H]1CC[C@@H]2CN1C(=O)N2OS(=O)(=O)[O-].[Na+]	≤ 0.12

system: Klebsiella pneumoniae; assay: Synergistic antibacterial activity against Klebsiella pneumoniae 977/1916 producing KPC-3 assessed as meropenem MIC at 8 ug/ml by broth microdilution method; assay type: functional; settings: dose 8 µg/ml

Structure (SMILES)	MIC [µg/mL]
N#C[C@@H]1CC[C@@H]2CN1C(=O)N2OS(=O)(=O)[O-].[Na+]	≤ 0.12
